This is an account of results in paper PMC3040319 (Pharmaceutical Research, 2010).

Series [1] relates to primary mouse hepatocytes. It counts as in vitro ADME. The conditions noted are these: 30 min exposure.
The nature of series [2]: Tissue accumulation of platinum in Oct1+/+ and Oct1-/- mice. It counts as in vivo, mouse. The conditions noted are these: 1 h after 8 mg/kg i.v. In outline: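 Male FVB Oct1+/+ and Oct1-/- mice (8 weeks) were given 8 mg/kg in saline i.v. by tail vein and killed 1 h later. Liver, kidney, heart, lung, brain, intestine, spleen and muscle were snap-frozen. Total Pt was measured by ICP-MS in 10–30 mg tissue and reported as nmol/g tissue; plasma was reported in μM.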

Another series deals with Oct1+/+ and Oct1-/- mice. The experiment in a line: Toxicity study of oxaliplatin in Oct1+/+ and Oct1-/- mice. It counts as in vivo, mouse. The conditions noted are these: 6 mg/kg i.p. once daily for 5 days.

Each structure is given as a SMILES string. Read-outs that look alike come from different tables or passages of the source.

On to `O=C1[O][Pt]2([NH][C@@H]3CCCC[C@H]3[NH]2)[O]C1=O` [oxaliplatin, Oxaliplatin, reference compound], for which the “hepatocellular uptake rate, wild-type as fold of Oct1-/-” value in series [1] (1 μM) is given as 1.8 fold; in series [1] (5 μM), 1.4 fold. Moreover, the hepatocellular uptake rate in series [1] (hepatocytes from Oct1-/- mice, 1 μM) was 0.855 ± 0.184 pmol/mg protein/hr; in series [1] (hepatocytes from Oct1-/- mice, 5 μM), 3.97 ± 0.500 pmol/mg protein/hr; in series [1] (hepatocytes from Oct1 wild-type mice, 1 μM), 1.54 ± 0.300 pmol/mg protein/hr; in series [1] (hepatocytes from Oct1 wild-type mice, 5 μM), 5.55 ± 0.384 pmol/mg protein/hr. Further, the plasma concentration in series [2] (Oct1+/+ mice) worked out at 5.96 ± 0.54 µM; in series [2] (Oct1-/- mice) it was 6.69 ± 0.62 µM. The “relative body weight loss” value in the series with Oct1+/+ and Oct1-/- mice (Oct1+/+ mice) was determined as 15.1%; in the series on Oct1+/+ and Oct1-/- mice (Oct1-/- mice) it was 6.8%. For the same compound, the liver histopathology examination entry with Oct1+/+ and Oct1-/- mice (either Oct1+/+ or Oct1-/- mice) is “no clear sign of liver damage”.
